From ChEMBL document CHEMBL1121539, “Antitumor structure-activity relations. Nitrosoureas vs. L-1210 leukemia” (J Med Chem, 1980)

Key:
L1210 [1] = assay: Tested for 3 log kill of leukemia cells; type: functional, Mus musculus
How it was run: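 L-1210 leukemia cells (10^4) were inoculated intracerebrally into BDF2 mice, and drug was given intraperitoneally. The end point was the dose giving 3 log kill, expressed as log 1/C. The value comes from one or more individual experiments.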

L1210 [2] = assay: Toxicity against L-1210 leukemia cells in mice after intraperitoneal administration, activity is expressed as LD10; set-up: LD10: unit not given here; conditions: mouse, in vivo, ip
[3] = Partition coefficient (logP); type: physicochemical; conditions: octanol/water
How it was run: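 Shake partitioning between octanol and distilled water gave log P. For carboxylate substituents, log P was taken in 0.1 N NaOH, with Na+ as counterion.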

SMILES | log(1/C) (L1210 [1]) | log(1/LD10) (L1210 [2]) | logP ([3]; read-out: logP) | logP [3] | LD10 (L1210 [2])
O=NN(CCCl)C(=O)NC1CCC(=O)NC1=O (stereo unspecified) | 1.8 | 1.16 |  |  | 
CCCCCC(C)NC(=O)N(CCCl)N=O (stereo unspecified) | 0.853 | 0.642 | 3.55 |  | 
O=NN(CCCl)C(=O)NCCF | 0.673 | 0.49 | 0.95 |  | 
O=NN(CCCl)C(=O)NC1CCCCCCCCCCC1 | 0.599 | -0.573 | 5.8 |  | 
O=NN(CCCl)C(=O)NC1C2CC3CC(C2)CC1C3 (stereo unspecified) | 0.854 | 0.512 | 3.62 |  | 
O=NN(CCCl)C(=O)NC1CCSc2ccccc21 (stereo unspecified) | 1.4 | 0.585 | 2.91 |  | 
O=NN(CCF)C(=O)NC1CCSCC1 | 1.69 | 0.827 | 1.43 |  | 
O=NN(CCF)C(=O)NC1CSCSC1 | 1.78 | 0.802 | 1.54 |  | 
CC(=O)OCC1CCC(NC(=O)N(CCCl)N=O)CC1 (stereo unspecified) | 1.66 | 1.02 | 2.35 |  | 
O=NN(CCF)C(=O)NCCF | 1.6 | 1.37 | 0.38 |  | 
O=NN(CCCl)C(=O)NC1C(O)CCCC1O (stereo unspecified) |  | 1.17 | 0.16 |  | 
O=NN(CCCl)C(=O)NC1CCC(NC(=O)N(CCCl)N=O)CC1 (stereo unspecified) |  | 0.66 | 3.57 |  | 
COC1OC(COC(C)=O)C(OC(C)=O)C(NC(=O)N(CCCl)N=O)C1OC(C)=O (stereo unspecified) |  | 1.06 | 0.67 |  | 
CC(=O)OC1CCC(NC(=O)N(CCCl)N=O)CC1 (stereo unspecified) | 1.55 | 0.813 | 1.66 |  | 
Cc1cc(C)c(NC(=O)N(CCCl)N=O)c(C)c1 | 1.58 | 0.675 | 3.11 |  | 
O=COCC1CCC(NC(=O)N(CCCl)N=O)CC1 (stereo unspecified) | 1.62 | 1.12 | 1.85 |  | 
CCOC(=O)C1(NC(=O)N(CCCl)N=O)CCCCC1 | 0.582 | -0.214 | 3.45 |  | 
O=NN(CCF)C(=O)NC1CC2CCC1C2 (stereo unspecified) | 1.25 | 0.547 | 2.4 |  | 
CCOC(=O)C1(NC(=O)N(CCCl)N=O)CCCC1 | 0.562 | 0.072 | 2.88 |  | 
CC(=O)OCC1OCC(NC(=O)N(CCCl)N=O)C(OC(C)=O)C1OC(C)=O (stereo unspecified) | 1.79 |  | 1.87 |  | 

SMILES | log(1/C) (L1210 [1]) | log(1/LD10) (L1210 [2]) | logP ([3]; read-out: logP) | logP [3] | LD10 (L1210 [2])
CC(C)(C)C1CCC(NC(=O)N(CCCl)N=O)CC1 (stereo unspecified) | 0.684 | -0.212 | 4.66 |  | 
CCOC(=O)C1CCC(NC(=O)N(CCCl)N=O)CC1 (stereo unspecified) | 1.51 | 0.967 | 2.2 |  | 
O=NN(CCCl)C(=O)NC1(C(=O)O)CCCC1 | 0.605 | 0.308 | 1.82 |  | 
CC1CCC(NC(=O)N(CCF)N=O)CC1 (stereo unspecified) | 1.16 | 0.72 | 2.72 |  | 
CC1(C)CCC(NC(=O)N(CCF)N=O)CC1 | 1.09 | 0.674 | 3.13 |  | 
O=NN(CCF)C(=O)NC1CCCCC1 | 1.34 | 0.806 | 2.25 |  | 
O=NN(CCF)C(=O)NC1CCCCCCCCCCC1 |  | 0.496 | 5.22 |  | 
C[C@H]1CC[C@H](NC(=O)N(CCCl)N=O)CC1 | 1.55 | 0.771 |  |  | 
O=NN(CCCl)C(=O)N[C@H]1CC[C@@H](O)CC1 | 1.36 | 0.735 |  |  | 
O=NN(CCCl)C(=O)N[C@H]1CC[C@H](C(=O)O)CC1 | 1.47 | 1.01 | 1.53 |  | 
O=NN(CCCl)C(=O)N[C@H]1CC[C@H](CC(=O)O)CC1 | 1.65 | 0.863 | 2.16 |  | 
O=NN(CCCl)C(=O)N[C@H]1CCCC[C@@H]1Cl | 1.34 | 0.672 |  |  | 
O=NN(CCCl)C(=O)N[C@@H]1CCCC[C@H]1O | 1.82 | 1.1 | 1.34 |  | 
C[C@H]1S(=O)(=O)C[C@H](NC(=O)N(CCCl)N=O)CS1(=O)=O | 1.89 | 0.801 | -0.53 |  | 
C[C@H]1CCC[C@@H](NC(=O)N(CCCl)N=O)C1 | 1.09 | 0.315 | 3.37 |  | 
O=NN(CCCl)C(=O)N[C@@H]1CCCC[C@@H]1Cl | 0.951 | 0.446 | 2.73 |  | 
CO[C@H]1CC[C@H](NC(=O)N(CCCl)N=O)CC1 | 1.44 | 0.841 | 2.09 |  | 
COC(=O)[C@H]1CC[C@H](NC(=O)N(CCCl)N=O)CC1 |  | 1.05 | 1.89 |  | 
C[C@H]1CCC[C@H](NC(=O)N(CCCl)N=O)C1 | 1.09 |  |  | 3.3 | 0.352
O=NN(CCF)C(=O)N[C@H]1CC[C@H](C(=O)O)CC1 | 1.21 |  |  | 1.1 | 

SMILES | log(1/C) (L1210 [1]) | log(1/LD10) (L1210 [2]) | logP ([3]; read-out: logP) | logP [3] | LD10 (L1210 [2])
C[C@H]1S(=O)(=O)C[C@@H](NC(=O)N(CCCl)N=O)CS1(=O)=O | 1.89 | 1.04 | -0.53 |  | 
C[C@H]1CC[C@@H](NC(=O)N(CCCl)N=O)CC1 |  | 0.435 | 3.3 |  | 
O=NN(CCCl)C(=O)N[C@@H]1CCC[C@H](O)C1 | 1.28 | 0.698 | 1.11 |  | 
CC1(NC(=O)N(CCCl)N=O)CCCC1 | 0.576 | -0.03 | 2.7 |  | 
O=NN(CCCl)C(=O)NC1CC2CCC1C2 (stereo unspecified) | 1.21 | 0.591 | 2.98 |  | 
O=NN(CCCl)C(=O)NC1CCCC1 | 0.74 | 0.215 | 2.19 |  | 
CN(C)C(=O)c1ccc(NC(=O)N(CCCl)N=O)cc1 | 1.87 |  | 1.07 |  | 1.27
O=NN(CCF)C(=O)NC1CCSc2ccccc21 (stereo unspecified) | 1.31 | 0.896 | 2.33 |  | 
CC1CC(O)C(NC(=O)N(CCCl)N=O)C(O)C1 (stereo unspecified) |  | 1.12 | 0.69 |  | 
CC(C)(C)C1CCCC(NC(=O)N(CCCl)N=O)C1 (stereo unspecified) | 0.763 | 0.239 | 4.6 |  | 
O=NN(CCF)C(=O)NC1CS(=O)(=O)CS(=O)(=O)C1 | 1.69 | 0.626 | -1.48 |  | 
O=NN(CCCl)C(=O)NC(Cc1ccccc1)C(=O)O (stereo unspecified) | 1.1 | 0.563 | 2.59 |  | 
CC1CC(NC(=O)N(CCCl)N=O)CC(C)(C)C1 (stereo unspecified) | 0.294 | -0.434 | 4.06 |  | 
O=NN(CCCl)C(=O)NC1CCC(Cl)CC1 (stereo unspecified) | 1.25 | 0.738 | 2.66 |  | 
CC(=O)OCC1OC(NC(=O)N(CCCl)N=O)C(OC(C)=O)C(OC(C)=O)C1OC(C)=O (stereo unspecified) |  | 1.41 | 1.04 |  | 
CC(=O)OC1CCC(NC(=O)N(CCF)N=O)CC1 (stereo unspecified) | 1.4 | 0.884 | 1.33 |  | 
COCC1OC(O)C(NC(=O)N(CCCl)N=O)C(OC)C1OC (stereo unspecified) | 1.48 | 0.682 | 0.8 |  | 
O=NN(CCCl)C(=O)NCCCl [CARMUSTINE] | 1.59 | 0.718 |  |  | 
O=NN(CCCl)C(=O)NC1CCCCC1 [LOMUSTINE] | 1.25 | 0.613 |  |  | 
